The values below come from ChEMBL document CHEMBL1156490, “TLR9 agonist acts by different mechanisms synergizing with bevacizumab in sensitive and cetuximab-resistant colon cancer xenografts” (2007).

Assay [1] is described as follows: Potentiation of cetuximab-induced cytotoxicity in human MDA468 cells assessed as lysis at 5 uM by ADCC assay. The format is functional, MDA-MB-468. A digest of the protocol: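 Effector cells were nonadherent PBLs from human PBMCs, preincubated 24 h with or without 5 μM test agent. MDA468 targets were loaded with BATDA, treated with or without cetuximab (10 μg/ml), and mixed with effectors at varying ratios for 2 h at 37°C. Lysis was read by europium fluorescence in the supernatant.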

In assay [2] the test system is Homo sapiens. The assay is described as follows: Potentiation of bevacizumab-induced inhibition of activated form of pAkt expression in human GEO tumor xenografts in BALB/c mouse at 1 mg/kg, ip three times a week for 4 weeks measured after 8 weeks by ELISA. Format: functional, organism-based. Also noted: dose 1 mg/kg. (In general: Xenograft models place foreign cells or tissue in a host animal.)

In assay [3] the test system is Homo sapiens. The assay is described as follows: Potentiation of bevacizumab-induced antitumor activity against human GEO tumor xenografted BALB/c mouse at 1 mg/kg, ip three times a week for 4 weeks measured after 8 weeks. Format: functional, organism-based. Also noted: dose 1 mg/kg. A digest of the protocol:
(§1)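 Athymic nude mice, five weeks old, received s.c. GEO, LS174T or GEO-CR cells (10^7 per mouse) in Matrigel and were randomized at day 7, 10 per group. Dosing was i.p. 1 mg/kg three times weekly plus i.p. bevacizumab 5 mg/kg twice weekly, on days 7–11, 14–18 and 21–25; only the first agent continued on days 28–32. Tumor volume = π/6 × larger × (smaller diameter)². Analysis was by Student's t test.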

Assay [4] has as its system Homo sapiens. The assay is described as follows: Antitumor activity in cetuximab-resistant human GEO-CR tumor xenografted BALB/c mouse at 1 mg/kg, ip administered 3 times per week for 4 weeks. The format is functional, organism-based. Also noted: dose 1 mg/kg. A digest of the protocol:
(§2)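 Athymic nude mice, five weeks old, received s.c. GEO, LS174T or GEO-CR colon cancer cells (10^7 per mouse) in Matrigel. Tumors were detected after 7 days and groups of 10 were randomized. Dosing was i.p. at 1 mg/kg three times per week for 4 weeks. Tumor volume = π/6 × larger diameter × (smaller diameter)². Groups were compared by Student's t test.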

Assay [5] has as its system LS174T. The assay is described as follows: Potentiation of bevacizumab-induced antitumor activity against human LS174T tumor xenografted BALB/c mouse assessed as induction of necrosis at 1 mg/kg, ip three times for week for 4 weeks measured after 8 weeks. Format: functional. The conditions noted are these: route intraperitoneal. A digest of the protocol: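 LS174T s.c. xenografts (10^7 cells in Matrigel) in nude mice received the combined i.p. schedule (1 mg/kg three times weekly plus bevacizumab 5 mg/kg twice weekly). Necrosis was judged by pathological and immunohistochemical analysis of formalin-fixed paraffin sections (5 μm).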

Assay [6] concerns LS174T. In words: Potentiation of bevacizumab-induced antitumor activity against human LS174T tumor xenografted BALB/c mouse at 1 mg/kg, ip three times a week for 4 weeks measured after 8 weeks. Format: functional. As to conditions: route intraperitoneal. The gist of the method: as §1
In assay [7] the test system is Homo sapiens. The assay is described as follows: Potentiation of bevacizumab-induced inhibition of mVEGF level in human GEO tumor xenografted in BALB/c mouse at 1 mg/kg, ip three times a week for 4 weeks measured after 8 weeks by ELISA. Format: functional, organism-based. The arrangement: dose 1 mg/kg. A digest of the protocol: (§3)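 Serum was taken from killed xenograft-bearing mice and assayed by sandwich ELISA. Plates were coated overnight at 4°C with anti-hVEGF or anti-mVEGF polyclonal antibody (1 μg/ml in PBS, pH 7.5), with avidin–biotinylated HRP detection and absorbance read at 490 nm. Concentrations came from linear regression of recombinant hVEGF or mVEGF standard curves.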

Assay [8] deals with Homo sapiens. The assay is described as follows: Potentiation of bevacizumab-induced inhibition of hVEGF level in human GEO tumor xenografts in BALB/c mouse at 1 mg/kg, ip three times a week for 4 weeks measured after 8 weeks by ELISA. The format is functional, organism-based. The arrangement: dose 1 mg/kg. A digest of the protocol:
as §3

The subject of assay [9] is Homo sapiens. In words: Inhibition of mVEGF level in human GEO tumor xenografted in BALB/c mouse at 1 mg/kg, ip three times a week for 4 weeks measured after 8 weeks by ELISA. Format: functional, organism-based. The arrangement: dose 1 mg/kg. A digest of the protocol: as §3
Assay [10] deals with Homo sapiens. In words: Inhibition of activated form of pMAPK expression in human GEO tumor xenografts in BALB/c mouse at 1 mg/kg, ip three times a week for 4 weeks measured after 8 weeks by ELISA. The format is functional, organism-based. The arrangement: dose 1 mg/kg.
Assay [11] deals with Homo sapiens. In words: Inhibition of activated form of VEGF expression in human GEO tumor xenografts in BALB/c mouse at 1 mg/kg, ip three times a week for 4 weeks measured after 8 weeks by ELISA. The format is functional, organism-based. The arrangement: dose 1 mg/kg.
In assay [12] the test system is HUVEC. The assay is described as follows: Inhibition of VEGF-stimulated capillary tube formation in HUVEC at 1 uM. Format: functional, cell-based. As to conditions: Homo sapiens. A digest of the protocol:
(§4)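 HUVEC (4 × 10^5) in RPMI 1640 were seeded on solidified Matrigel (prepared 30 min at 37°C), with or without 1 μM test agent. Cultures were kept at 37°C and photographed at 0 and 24 h to assess capillary tube and network formation.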

Assay [13] concerns Homo sapiens. The assay is described as follows: Potentiation of bevacizumab-induced inhibition of activated form of VEGF expression in human GEO tumor xenografts in BALB/c mouse at 1 mg/kg, ip three times a week for 4 weeks measured after 8 week by ELISA. Also noted: dose 1 mg/kg. The format is functional, organism-based.
Assay [14] has as its system HUVEC. The assay is described as follows: Inhibition of migration in HUVEC at 1 uM by wound healing assay. Format: functional, cell-based. As to conditions: Homo sapiens.
Assay [15] deals with HUVEC. In words: Inhibition of adhesion to matrix in HUVEC at 1 uM by cell adhesion assay. Format: functional, cell-based. The conditions noted are these: Homo sapiens. The gist of the method:
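Wells were precoated for 1 h with Matrigel (1 mg/ml) or 0.1% BSA in serum-free medium as a negative control. HUVEC (20,000 per well) were then plated in serum-free medium with or without 1 μM test agent, and adherent cells were quantified.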

Assay [16] has as its system LS174T. The assay is described as follows: Antitumor activity against human LS174T tumor xenografted BALB/c mouse assessed as tumor volume at 1 mg/kg, ip three times a week for 4 weeks measured after 8 weeks. Format: functional. The conditions noted are these: route intraperitoneal. A digest of the protocol: as §2
In assay [17] the test system is Homo sapiens. The assay is described as follows: Inhibition of total amount of MAPK and Akt in human GEO tumor xenografts in BALB/c mouse at 1 mg/kg, ip three times a week for 4 weeks measured after 8 weeks by ELISA. The arrangement: dose 1 mg/kg. The format is functional, organism-based.
Assay [18] deals with Homo sapiens. In words: Inhibition of hVEGF level in human GEO tumor xenografts in BALB/c mouse at 1 mg/kg, ip three times a week for 4 weeks measured after 8 weeks by ELISA. Also noted: dose 1 mg/kg. Format: functional, organism-based. The gist of the method:
as §3

In assay [19] the test system is HUVEC. The assay is described as follows: Inhibition of VEGF-stimulated network formation in HUVEC at 1 uM. The format is functional, cell-based. The conditions noted are these: Homo sapiens. A digest of the protocol:
as §4

The test system of assay [20] is Homo sapiens. In words: Antitumor activity against human GEO tumor xenografted BALB/c mouse at 1 mg/kg, ip three times a week for 4 weeks measured after 8 weeks. The format is functional, organism-based. The arrangement: dose 1 mg/kg. The gist of the method:
as §2

The nature of assay [21]: Potentiation of bevacizumab-induced antitumor activity in cetuximab-resistant human GEO-CR tumor xenografted BALB/c mouse assessed tumor volume at 1 mg/kg, ip. The format is functional. The conditions noted are these: route intraperitoneal. The gist of the method: as §1
The test system of assay [22] is Homo sapiens. The assay is described as follows: Potentiation of bevacizumab-induced inhibition of activated form of pMAPK expression in human GEO tumor xenografts in BALB/c mouse at 1 mg/kg, ip three times a week for 4 weeks measured after 8 weeks by ELISA. Format: functional, organism-based. Also noted: dose 1 mg/kg.
The subject of assay [23] is Homo sapiens. The assay is described as follows: Inhibition of activated form of pAkt expression in human GEO tumor xenografts in BALB/c mouse at 1 mg/kg, ip three times a week for 4 weeks measured after 8 weeks by ELISA. The format is functional, organism-based. Also noted: dose 1 mg/kg.

Activity calls are given as the source filed them. The rule behind the calls is not given here.

Turning to `Cc1cn([C@H]2C[C@H](OP(O)(=S)OC[C@H]3O[C@@H](n4ccc(N)nc4=O)[C@H](O)[C@@H]3OP(O)(=S)OC[C@H]3O[C@@H](n4cc(C)c(=O)[nH]c4=O)C[C@@H]3OP(O)(=S)OC[C@H]3O[C@@H](n4cnc5c(=O)nc(N)[nH]c54)[C@H](O)[C@@H]3OP(O)(=S)OC[C@H]3O[C@@H](n4cnc5c(N)ncnc54)[C@H](O)[C@@H]3OP(O)(=S)OC[C@H]3O[C@@H](n4ccc(N)nc4=O)[C@H](O)[C@@H]3OP(O)(=S)OC[C@H]3O[C@@H](n4ccc5c(=O)nc(N)[nH]c54)C[C@@H]3OP(O)(=S)OC[C@H]3O[C@@H](n4cc(C)c(=O)[nH]c4=O)C[C@@H]3OP(O)(=S)OC[C@H]3O[C@@H](n4cc(C)c(=O)[nH]c4=O)C[C@@H]3OP(O)(=S)OC[C@H]3O[C@@H](n4ccc(N)nc4=O)[C@H](O)[C@@H]3OP(O)(=S)OC[C@H]3O[C@@H](n4cc(C)c(=O)[nH]c4=O)C[C@@H]3OP(O)(=S)OCC(O)COP(O)(=S)O[C@H]3C[C@H](n4cc(C)c(=O)[nH]c4=O)O[C@@H]3COP(O)(=S)O[C@H]3[C@@H](O)[C@H](n4ccc(=N)[nH]c4=O)O[C@@H]3COP(O)(=S)O[C@H]3C[C@H](n4cc(C)c(=O)[nH]c4=O)O[C@@H]3COP(O)(=S)O[C@H]3C[C@H](n4cc(C)c(=O)[nH]c4=O)O[C@@H]3COP(O)(=S)O[C@H]3C[C@H](n4ccc5c(=O)nc(N)[nH]c54)O[C@@H]3COP(O)(=S)O[C@H]3[C@@H](O)[C@H](n4ccc(N)nc4=O)O[C@@H]3COP(O)(=S)O[C@H]3[C@@H](O)[C@H](n4cnc5c(N)ncnc54)O[C@@H]3COP(O)(=S)O[C@H]3[C@@H](O)[C@H](n4cnc5c(=O)nc(N)[nH]c54)O[C@@H]3COP(O)(=S)O[C@H]3C[C@H](n4cc(C)c(=O)[nH]c4=O)O[C@@H]3COP(O)(=S)O[C@H]3[C@@H](O)[C@H](n4ccc(N)nc4=O)O[C@@H]3COP(O)(=S)O[C@H]3C[C@H](n4cc(C)c(=O)[nH]c4=O)O[C@@H]3CO)[C@@H](CO)O2)c(=O)[nH]c1=O` (stereo partly drawn), the Activity in assay [1] was 60%; in the assay on LS174T [5] it was 90%; with LS174T [6], 95%; with LS174T [16] it was 1.6 cm3; in assay [21] it was 0.15 cm3. Besides, the outcome in the assay on Homo sapiens [2], in the assay with Homo sapiens [3], in the assay on Homo sapiens [8], in the assay on Homo sapiens [10], in the assay with Homo sapiens [11] and in the assay with HUVEC [12] was Active. The result with Homo sapiens [13], in the assay with HUVEC [14], in the assay on HUVEC [15], with Homo sapiens [18], with HUVEC [19] and in the assay on Homo sapiens [20] was Active. For the same molecule, the result in the assay with Homo sapiens [22] and in the assay with Homo sapiens [23] was Active. The outcome with Homo sapiens [4], with Homo sapiens [7], in the assay with Homo sapiens [9] and with Homo sapiens [17] was inactive.
